Laboratory results: ChEMBL document CHEMBL4396917, “Synthesis and biological evaluation of novel benzylidene-succinimide derivatives as noncytotoxic antiangiogenic inhibitors with anticolorectal cancer activity in vivo” (Eur J Med Chem, 2019)
Calls of active or inactive are those of the source. The rule behind the calls is not given here.

What was measured:
Mus musculus = assay: Antiangiogenic activity in Matrigel plug angiogenic Balb/c mouse model assessed as impaired vascularization by measuring loss of red colour in VEGF-supplemented matrigel at 20 to 60 mg/kg, sc measured after 15 days; type: functional, organism-based
How it was run: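 Balb/c nude mice (6–8 weeks), three groups, injected subcutaneously with 400 μL Matrigel alone or with VEGF (250 ng/mL) and/or compound; after 15 days plugs removed, weighed and photographed.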

HUVEC [1] = assay: Antiangiogenic activity against HUVEC assessed as inhibition of cell proliferation measured […] by MTT assay; type: functional, cell-based; conditions: Homo sapiens
HT-29 [2] = assay: Cytotoxicity against human HT-29 cells assessed as reduction in cell growth after 72 hrs by MTT assay; type: cell-based; conditions: HT-29, 72 h
HUVEC [3] = assay: Antimigratory activity in HUVEC assessed as reduction in VEGF-induced cell migration at 2.5 uM measured after 6 hrs by wound healing assay relative to control; type: functional; conditions: Homo sapiens
How it was run: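 Confluent HUVECs starved 12 h in M200 with 2% FBS, scratched with pipette tip; fresh M200 with 25 ng/mL VEGF plus vehicle, 2.5 μM sunitinib or compound (1, 2.5 μM); wound imaged at 0, 6, 12 and 24 h by inverted microscopy.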

HUVEC [4] = assay: Antiinvasive activity in HUVEC assessed as inhibition of VEGF-induced cell invasion after 6 hrs by crystal violet staining based transwell assay; type: functional; conditions: Homo sapiens
How it was run: (§1)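 Transwell: 1×10⁴ HUVECs in serum-free M200 in top chamber with vehicle or compound; bottom chamber M200 with 10% FBS; 6 h at 37°C; cells on membrane underside fixed in 4% paraformaldehyde, stained 0.1% crystal violet, imaged and counted.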

HUVEC [5] = assay: Antiinvasive activity in HUVEC assessed as inhibition of VEGF-induced cell invasion at 5 uM after 6 hrs by crystal violet staining based transwell assay relative to control; type: functional; conditions: Homo sapiens; how it was run: as §1
HUVEC [6] = assay: Antiangiogenic activity in HUVEC assessed as inhibition of VEGF-induced capillary like tube formation at 1 uM preincubated with VEGF for 20 mins followed by compound addition measured after 6 hrs by matrigel based tube formation assay relative to control; type: functional; conditions: Homo sapiens
How it was run: (§2)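 Matrigel (100 μL) set 1 h at 37°C; 2×10⁴ HUVECs in M200 with 10% FBS added per well plus 10 ng/mL VEGF; compound added after 20 min; incubated 6 h at 37°C, then capillary-like structures photographed.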

HUVEC [7] = assay: Antiangiogenic activity in HUVEC assessed as inhibition of VEGF-induced capillary like tube formation at 5 uM preincubated with VEGF for 20 mins followed by compound addition measured after 6 hrs by matrigel based tube formation assay relative to control; type: functional; conditions: Homo sapiens; how it was run: as §2
HUVEC [8] = assay: Induction of apoptosis in VEGF-stimulated HUVEC assessed as PARP cleavage at 1 to 20 uM by Western blot analysis; type: cell-based; conditions: human
HT-29 [9] = assay: Induction of apoptosis in human HT-29 cells assessed as early apoptotic cells at 1 uM after 24 hrs by Annexin V-FITC/propidium iodide staining based flow cytometric analysis (reference value: 1.9%); type: cell-based; conditions: ht-29, 24 h
HT-29 [10] = assay: Induction of apoptosis in human HT-29 cells assessed as late apoptotic cells at 5 uM after 24 hrs by Annexin V-FITC/propidium iodide staining based flow cytometric analysis (reference value: 12.3 to 13.4%); type: cell-based; conditions: ht-29, 24 h
HT-29 [11] = assay: Induction of apoptosis in human HT-29 cells assessed as PARP cleavage up to 20 uM after 24 to 72 hrs by Western blot analysis; type: cell-based
[12] = biological target: Vascular endothelial growth factor receptor 2 (Homo sapiens) (UniProt P35968); assay: Inhibition of VEGFR2 in VEGF-stimulated HUVEC assessed as downregulation of AKT phosphorylation at Ser473 residue at 1 to 10 uM pre-incubated for 2 hrs followed by VEGF stimulation and measured after 15 mins by Western blot analysis; type: cell-based
Sequence of Vascular endothelial growth factor receptor 2 (Homo sapiens) (P35968 whole entry): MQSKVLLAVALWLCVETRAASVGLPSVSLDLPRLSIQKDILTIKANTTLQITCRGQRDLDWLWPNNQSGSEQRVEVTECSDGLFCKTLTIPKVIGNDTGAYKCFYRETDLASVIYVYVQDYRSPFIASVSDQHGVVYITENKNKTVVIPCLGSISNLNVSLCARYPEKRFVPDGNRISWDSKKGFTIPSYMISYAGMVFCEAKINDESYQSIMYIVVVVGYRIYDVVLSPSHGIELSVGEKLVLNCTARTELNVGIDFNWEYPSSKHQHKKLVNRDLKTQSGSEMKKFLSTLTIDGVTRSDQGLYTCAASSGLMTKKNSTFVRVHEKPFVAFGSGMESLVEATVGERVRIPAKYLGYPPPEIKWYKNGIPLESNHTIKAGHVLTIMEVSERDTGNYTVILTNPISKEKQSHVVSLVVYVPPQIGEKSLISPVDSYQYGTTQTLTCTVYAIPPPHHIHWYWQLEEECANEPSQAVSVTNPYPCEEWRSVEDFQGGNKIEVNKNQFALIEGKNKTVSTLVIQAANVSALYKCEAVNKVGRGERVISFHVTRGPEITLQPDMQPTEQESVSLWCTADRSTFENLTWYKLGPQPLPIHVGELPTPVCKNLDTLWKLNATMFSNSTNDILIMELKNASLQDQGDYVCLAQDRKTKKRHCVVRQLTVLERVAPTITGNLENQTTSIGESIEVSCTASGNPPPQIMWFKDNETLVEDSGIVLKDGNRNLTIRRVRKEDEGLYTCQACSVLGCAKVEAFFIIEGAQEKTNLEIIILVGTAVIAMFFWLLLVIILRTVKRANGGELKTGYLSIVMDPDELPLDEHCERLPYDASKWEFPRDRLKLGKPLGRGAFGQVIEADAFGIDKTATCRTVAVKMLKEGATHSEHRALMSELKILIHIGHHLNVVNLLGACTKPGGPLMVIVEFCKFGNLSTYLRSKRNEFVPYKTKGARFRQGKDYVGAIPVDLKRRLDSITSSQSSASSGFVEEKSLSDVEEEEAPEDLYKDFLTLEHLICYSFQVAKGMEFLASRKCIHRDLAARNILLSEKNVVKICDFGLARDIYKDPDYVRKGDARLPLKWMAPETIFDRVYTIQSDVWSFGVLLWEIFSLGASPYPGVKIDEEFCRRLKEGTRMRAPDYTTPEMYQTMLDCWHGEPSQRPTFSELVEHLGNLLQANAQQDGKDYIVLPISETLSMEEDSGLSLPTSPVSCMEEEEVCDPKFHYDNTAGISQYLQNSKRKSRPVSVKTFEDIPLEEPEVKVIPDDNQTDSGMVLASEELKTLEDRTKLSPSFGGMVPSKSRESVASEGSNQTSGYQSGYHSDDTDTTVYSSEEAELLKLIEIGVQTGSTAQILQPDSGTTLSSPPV
How it was run: (§3)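 HUVECs serum-starved overnight, pretreated 2 h with 1, 2.5, 5 or 10 μM compound, then stimulated 15 min with 50 ng/mL VEGF165. Lysed in Tris/EDTA/Triton/deoxycholate/SDS buffer with phosphatase and protease inhibitors. Protein equalized by Bradford, about 20 μg resolved on gradient SDS-PAGE. Blots probed for phospho and total VEGFR2 (Tyr1175), ERK1/2 (Thr202/Tyr204) and AKT (Ser473) against actin, with HRP/ECL detection.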

[13] = biological target: Vascular endothelial growth factor receptor 2 (Homo sapiens) (UniProt P35968); assay: Inhibition of VEGFR2 in VEGF-stimulated HUVEC assessed as downregulation of ERK1/2 phosphorylation at Thr202/Tyr204 residues at 1 to 10 uM pre-incubated for 2 hrs followed by VEGF stimulation and measured after 15 mins by Western blot analysis; type: cell-based; how it was run: as §3
HUVEC [14] = assay: Effect on total ERK expression in VEGF-induced HUVEC at 1 to 20 uM pre-incubated for 2 hrs followed by VEGF stimulation and measured after 15 mins by Western blot analysis; type: ADME, cell-based; conditions: human, 0.25 h
How it was run: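 HUVECs serum-starved overnight, pretreated with compound (methods: 1, 2.5, 5, 10 μM for 2 h; legend: 1, 5, 10, 20 μM for 1.5 h), then VEGF 50 ng/mL (methods: VEGF165, 15 min; legend: 30 min); lysates equalized by Bradford, ~20 μg protein resolved on gradient SDS-PAGE, immunoblotted, ECL detection.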

HUVEC [15] = assay: Inhibition of Akt/mTOR signalling in VEGF-induced HUVEC assessed as reduction in P70S6K phosphorylation at Thr389 residue pre-incubated for 1.5 hrs followed by VEGF stimulation and measured after 30 mins by Western blot analysis; type: cell-based; conditions: Homo sapiens
How it was run: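 HUVECs were starved overnight, pretreated 1.5 h with 1, 5, 10 or 20 μM, then stimulated with VEGF (50 ng/mL) for 30 min. Lysates were equalized by Bradford assay, about 20 μg protein was resolved on gradient SDS-PAGE and immunoblotted with phospho-specific antibodies. Detection by HRP secondary antibodies and ECL.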

[16] = biological target: Serine/threonine-protein kinase mTOR (Homo sapiens) (UniProt P42345); assay: Inhibition of mTOR (unknown origin) at 10 uM using myelin basic protein as substrate in presence of [gamma-33P]-ATP by scintillation counting analysis relative to control
How it was run: (§4)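 Radiometric kinase panel run by a contract lab. Kinase (5–10 mU) in 25 mM Tris pH 7.5, 0.02 mM EGTA, 0.66 mg/mL myelin basic protein, magnesium acetate and [γ-33P]-ATP (about 500 cpm/pmol). Started with Mg-ATP mix, 40 min at room temperature, stopped with 3% phosphoric acid. Spotted on P30 filters, washed in 75 mM phosphoric acid and methanol, scintillation counted. Mean ± SD of three independent experiments.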

[17] = biological target: Ribosomal protein S6 kinase beta-1 (Homo sapiens) (UniProt P23443); assay: Inhibition of P70S6K (unknown origin) at 10 uM using myelin basic protein as substrate in presence of [gamma-33P]-ATP by scintillation counting analysis relative to control; how it was run: as §4
Sequence of Ribosomal protein S6 kinase beta-1 (Homo sapiens) (P23443 whole entry, looked up): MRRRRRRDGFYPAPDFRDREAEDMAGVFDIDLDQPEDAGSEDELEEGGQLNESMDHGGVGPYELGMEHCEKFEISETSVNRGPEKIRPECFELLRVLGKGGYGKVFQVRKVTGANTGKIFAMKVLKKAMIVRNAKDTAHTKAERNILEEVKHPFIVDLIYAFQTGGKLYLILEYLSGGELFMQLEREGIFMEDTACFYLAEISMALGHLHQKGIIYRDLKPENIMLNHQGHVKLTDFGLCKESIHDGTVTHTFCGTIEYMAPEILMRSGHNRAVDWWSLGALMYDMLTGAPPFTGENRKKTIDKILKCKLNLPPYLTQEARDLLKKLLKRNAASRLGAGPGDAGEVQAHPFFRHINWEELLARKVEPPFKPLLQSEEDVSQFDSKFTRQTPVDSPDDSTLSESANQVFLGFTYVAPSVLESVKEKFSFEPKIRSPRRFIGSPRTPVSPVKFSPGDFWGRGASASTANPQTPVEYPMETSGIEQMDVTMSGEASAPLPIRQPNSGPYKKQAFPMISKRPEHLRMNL

HT-29 [18] = assay: Antiangiogenic activity against human HT-29 cells xenografted in mouse assessed as reduction in formation of new blood vessels in tumour at 20 to 60 mg/kg, po administered every other day for 3 weeks measured at 20 days post-treatment; type: functional, organism-based
HT-29 [19] = assay: Downregulation of MMP9 expression in human HT-29 cells after 24 hrs by immunoblot analysis; type: functional, cell-based

inhibition [12]: Active
inhibition [13]: Active
Activity (HUVEC [14]): Not Active
inhibition [16]: 93.8%
inhibition [17]: 50 to 70%
Compound: COc1ccc(NC(=O)c2cccc(/C=C3\CC(=O)N(c4ccc(C)cc4)C3=O)c2)cc1
Activity (Mus musculus): Active
inhibition (HUVEC [1]): Dose-dependent effect
IC50 (HUVEC [1]; 0.5 h): 26.6 µM
IC50 (HT-29 [2]): > 100 µM
inhibition at 2.5 µM (HUVEC [3]): 30%
inhibition (HUVEC [4]): Dose-dependent effect
inhibition at 5 µM (HUVEC [5]): 40%
inhibition at 1 µM (HUVEC [6]): 30%
inhibition at 5 µM (HUVEC [7]): 80%
Activity (HUVEC [8]): Non-Toxic
Activity (HT-29 [9]): 1.3%
Activity (HT-29 [10]): 15.9 to 18.4%
Activity (HT-29 [11]): Non-Toxic
inhibition (HUVEC [15]): Dose-dependent effect
inhibition (HT-29 [18]): Active
inhibition (HT-29 [19]): Dose-dependent effect
